Our source for the inhibition and IC50 values is ChEMBL document CHEMBL4342467, “Discovery of a Novel Dual-Target Inhibitor of ERK1 and ERK5 That Induces Regulated Cell Death to Overcome Compensatory Mechanism in Specific Tumor Types” (J Med Chem, 2020).

Assay [1] has as its target Mitogen-activated protein kinase 3 (Homo sapiens) (UniProt P27361). Description: Inhibition of ERK1 (unknown origin) at 1 uM by Z'-Lyte assay relative to control.
Assay [2] deals with Mitogen-activated protein kinase 1 (Homo sapiens) (UniProt P28482). The assay can be described thus: Inhibition of ERK2 (unknown origin) at 1 uM by Z'-Lyte assay relative to control.
In assay [3] the target is Mitogen-activated protein kinase 7 (Homo sapiens) (UniProt Q13164). Description: Inhibition of ERK5 (unknown origin) at 1 uM by Z'-Lyte assay relative to control.
The subject of another assay is HL-60. Description: Antiproliferative activity against human HL60 cells assessed as reduction in cell viability measured after 24 hrs. Type of assay: functional, cell-based. To be noted: HL-60, 24 h.
The test system of another assay is MKN-74. The assay can be described thus: Antiproliferative activity against human MKN74 cells assessed as reduction in cell viability measured after 24 hrs. To be noted: MKN-74, 24 h. Type of assay: functional, cell-based.
The next assay deals with HeLa. Description: Antiproliferative activity against human HeLa cells assessed as reduction in cell viability measured after 24 hrs. Type of assay: functional, cell-based.
The target of assay [4] is Mitogen-activated protein kinase 7 (Homo sapiens) (UniProt Q13164). The assay can be described thus: Inhibition of ERK5 in human MKN74 cells harboring ERK1/2 siRNA assessed as reduction in ERK5 phosphorylation at 1 uM by Western blot analysis. Type of assay: cell-based. In a few lines:
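MKN-74 cells were transfected with ERK1/2-specific siRNA or negative-control siRNA, then exposed to compound. ERK1/2, p-ERK1/2, ERK5 and p-ERK5 were read by immunoblotting, with GAPDH as loading control.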
(In western blotting, separated proteins are transferred to a membrane and probed.)

Activity calls are given as the source filed them. The calls are words filed in the database; no cut-off is given here.

Mitogen-activated protein kinase 7 (Homo sapiens), sequence (Q13164 2-816 limits assumed): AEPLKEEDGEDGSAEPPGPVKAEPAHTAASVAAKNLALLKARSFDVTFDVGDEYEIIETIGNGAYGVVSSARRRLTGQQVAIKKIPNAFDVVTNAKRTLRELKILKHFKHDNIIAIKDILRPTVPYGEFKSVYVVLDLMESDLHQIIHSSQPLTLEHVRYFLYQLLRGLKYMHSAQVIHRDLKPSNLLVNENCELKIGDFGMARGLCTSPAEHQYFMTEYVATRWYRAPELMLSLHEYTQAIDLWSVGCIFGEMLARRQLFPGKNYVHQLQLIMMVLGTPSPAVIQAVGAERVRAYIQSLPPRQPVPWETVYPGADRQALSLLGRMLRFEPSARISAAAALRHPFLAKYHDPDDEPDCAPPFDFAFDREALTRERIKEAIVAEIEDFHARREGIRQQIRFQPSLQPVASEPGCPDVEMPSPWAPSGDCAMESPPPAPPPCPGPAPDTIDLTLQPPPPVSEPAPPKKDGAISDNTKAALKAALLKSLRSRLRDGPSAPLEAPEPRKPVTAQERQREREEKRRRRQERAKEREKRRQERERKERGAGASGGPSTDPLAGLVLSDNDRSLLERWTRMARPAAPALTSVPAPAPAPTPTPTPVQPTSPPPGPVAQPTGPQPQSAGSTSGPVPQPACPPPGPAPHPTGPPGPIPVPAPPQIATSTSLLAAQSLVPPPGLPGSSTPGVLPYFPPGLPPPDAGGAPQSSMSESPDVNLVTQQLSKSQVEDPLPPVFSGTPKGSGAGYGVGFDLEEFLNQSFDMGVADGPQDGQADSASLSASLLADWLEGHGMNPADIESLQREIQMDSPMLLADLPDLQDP
Mitogen-activated protein kinase 3 (Homo sapiens), sequence (P27361 whole entry): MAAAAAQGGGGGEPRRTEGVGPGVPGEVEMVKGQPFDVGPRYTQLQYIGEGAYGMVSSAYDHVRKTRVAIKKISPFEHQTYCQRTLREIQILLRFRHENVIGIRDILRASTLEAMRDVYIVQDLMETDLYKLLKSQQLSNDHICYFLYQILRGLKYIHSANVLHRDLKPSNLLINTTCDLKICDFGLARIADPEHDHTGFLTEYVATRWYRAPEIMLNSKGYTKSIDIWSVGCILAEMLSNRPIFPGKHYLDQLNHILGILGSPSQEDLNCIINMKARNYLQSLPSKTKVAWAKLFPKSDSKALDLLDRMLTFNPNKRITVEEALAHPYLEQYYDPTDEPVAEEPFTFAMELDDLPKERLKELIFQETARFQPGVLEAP
Mitogen-activated protein kinase 1 (Homo sapiens), sequence (P28482 whole entry): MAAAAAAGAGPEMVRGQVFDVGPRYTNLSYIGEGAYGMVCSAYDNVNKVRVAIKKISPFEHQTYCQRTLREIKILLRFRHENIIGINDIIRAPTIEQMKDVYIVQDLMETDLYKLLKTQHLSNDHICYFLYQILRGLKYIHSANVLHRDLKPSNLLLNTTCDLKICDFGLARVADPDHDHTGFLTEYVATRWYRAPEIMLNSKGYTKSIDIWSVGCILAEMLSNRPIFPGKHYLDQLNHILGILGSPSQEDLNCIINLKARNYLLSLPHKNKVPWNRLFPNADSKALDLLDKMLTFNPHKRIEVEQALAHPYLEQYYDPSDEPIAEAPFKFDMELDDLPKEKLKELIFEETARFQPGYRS

With `O=C(Nc1ccc2[nH]nc(-c3ccncc3)c2c1)[C@@H]1CCN(CC(=O)N2CCN(c3ccc(-c4ncccn4)cc3)CC2)C1`, the results for the inhibition in assay [1], in assay [2] and in assay [3] were 98.8%, 99.2% and under 50%, respectively. The IC50 was 1.06 µM in the assay on HL-60, over 50 µM in the assay with MKN-74 and over 50 µM in the assay on HeLa. The inhibition entry in assay [4] is “inactive”.

Regarding `NC(=O)c1c(NC(=O)c2ccc[nH]2)sc2c1CCN(C(=S)Nc1cccnc1)C2`, the inhibition came to 74.4% in assay [1], 79.7% in assay [2] and 48.6% in assay [3]. Moreover, the IC50 in the assay on HL-60 is over 50 µM; with MKN-74, over 50 µM; in the assay on HeLa, 47.4 µM.

On to `NC(=O)c1c(NC(=O)c2ccccc2C(F)(F)F)sc2c1CCN(C(=S)Nc1ccccc1F)C2`, for which the inhibition was 77.2% in assay [1], 81.6% in assay [2] and 86.5% in assay [3]. In addition, the IC50 with HL-60 is 23.5 µM; with MKN-74, 19.6 µM; in the assay with HeLa, over 50 µM.

For the compound `CCOc1cc(N2CCC(O)CC2)ccc1Nc1ncc2c(n1)N(C)c1ccccc1C(=O)N2C`, the inhibition in assay [1] and in assay [2] was under 50% each time. The values for the IC50 with HL-60, with MKN-74 and in the assay on HeLa were 10.6 µM, over 50 µM and over 50 µM, respectively. Also, the inhibition result in assay [4] is “Active”.

Consider `NC(=O)c1c(NC(=O)c2ccccc2Cl)sc2c1CCN(C(=S)Nc1ccccc1F)C2`, for which the results for the inhibition in assay [1], in assay [2] and in assay [3] were 88.4%, 82.8% and 70.7%, respectively. In addition, the results for the IC50 with HL-60, in the assay on MKN-74 and in the assay with HeLa were 4.97 µM, 12.6 µM and 28.7 µM, respectively.

Turning to `Cc1ccc(C(=O)Nc2sc3c(c2C(N)=O)CCN(C(=S)Nc2ccccc2Cl)C3)cc1`, the inhibition was 83.2% in assay [1], 82.8% in assay [2] and 50.4% in assay [3]. Moreover, the figures for the IC50 in the assay with HL-60, in the assay with MKN-74 and in the assay on HeLa were 8.43 µM, 11.3 µM and 26.2 µM, respectively.

Consider `NC(=O)c1c(NC(=O)c2ccccc2I)sc2c1CCN(C(=S)Nc1ccccc1Br)C2`, for which the results for the inhibition in assay [1], in assay [2] and in assay [3] were 82%, 80% and 85.5%, respectively. For the same compound, the IC50 in the assay with HL-60 is 18.9 µM; in the assay on MKN-74, 22.4 µM; in the assay with HeLa, over 50 µM.

In the case of `NC(=O)c1c(NC(=O)c2ccccc2Cl)sc2c1CCN(Cc1ccc(Cl)cc1Cl)C2`, the inhibition in assay [1] came out at 68.9%; in assay [2], 66.6%; in assay [3] it was 63.1%. Moreover, the IC50 in the assay on HL-60 was 8.01 µM; with MKN-74, 16.3 µM; with HeLa, 21.1 µM.

As for `NC(=O)c1c(NC(=O)c2ccccc2)sc2c1CCN(C(=S)Nc1ccccc1Cl)C2`, the inhibition amounted to 73.8% in assay [1], 77.5% in assay [2] and 58.9% in assay [3]. Also, the IC50 in the assay with HL-60 is 13.8 µM; in the assay with MKN-74, 11.8 µM; with HeLa, over 50 µM.

As a reminder, the inhibition is how much of the control response was suppressed. Usually IC50 stands for the concentration at which inhibition is half-maximal.
